In ChEMBL document CHEMBL3627690, “Scaffold-Hopping and Structure-Based Discovery of Potent, Selective, And Brain Penetrant N-(1H-Pyrazol-3-yl)pyridin-2-amine Inhibitors of Dual Leucine Zipper Kinase (DLK, MAP3K12)” (J Med Chem, 2015):

Biological target: Mitogen-activated protein kinase 8 (Homo sapiens, UniProt P45983)
Test: Inhibition of JNK1 (unknown origin) by FRET method
Summary of the method: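 JNK1, JNK2 and JNK3 IC50 values came from a 10-point dose–response enzymatic assay.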

Sequence of Mitogen-activated protein kinase 8 (P45983 whole entry): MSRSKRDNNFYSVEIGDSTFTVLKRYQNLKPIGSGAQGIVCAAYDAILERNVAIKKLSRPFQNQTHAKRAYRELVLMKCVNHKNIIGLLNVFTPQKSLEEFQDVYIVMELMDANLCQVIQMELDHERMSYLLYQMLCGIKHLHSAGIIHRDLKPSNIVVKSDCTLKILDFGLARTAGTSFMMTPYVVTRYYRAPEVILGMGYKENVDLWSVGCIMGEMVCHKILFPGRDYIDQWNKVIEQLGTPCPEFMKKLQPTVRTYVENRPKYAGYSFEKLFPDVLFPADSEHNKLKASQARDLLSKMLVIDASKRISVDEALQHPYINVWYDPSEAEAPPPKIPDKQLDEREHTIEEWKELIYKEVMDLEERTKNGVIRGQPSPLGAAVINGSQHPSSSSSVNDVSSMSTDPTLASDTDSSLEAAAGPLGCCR

Work on `N#Cc1ccnc(Nc2cc(C3CCN(C4COC4)CC3)n(C3CCCC3)n2)c1` yielded an IC50 of 1040 nM.
